# Measurements as given in ChEMBL document CHEMBL3228024, “Prodrug analogues of the antitumor alkaloid camptothecin” (1979).
# Active and inactive are the calls of the source. No cut-off for these calls is given here.
# Columns and labels:
# [1] = tested on: P388; assay: Antitumor activity against mouse P388 cells allografted in mouse assessed as increase in mouse survival time at 3.7 mg/kg, iv for 4 to 9 days relative to control; type: functional
# Procedure, shortened: (§1)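 Run under NCI protocols 3LE21 (L1210) and 3PS31 (P388) in mice, six mice per test group. Drug was injected daily for 9 days, with 20–30 uninjected control animals. Mean or median survival time of the treated group was divided by that of controls and multiplied by 100, then reported as percentage increase in life span.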
# [2] = tested on: L1210; assay: Antitumor activity against mouse L1210 cells allografted in mouse assessed as increase in mouse survival time at 11.1 mg/kg, iv for 4 to 9 days relative to control; type: functional; procedure, shortened: as §1
# [3] = tested on: L1210; assay: Antitumor activity against mouse L1210 cells allografted in mouse assessed as increase in mouse survival time at 1.2 mg/kg, iv for 4 to 9 days relative to control; type: functional; procedure, shortened: as §1
# [4] = tested on: P388; assay: Antitumor activity against mouse P388 cells allografted in mouse assessed as increase in mouse survival time at 11.1 mg/kg, iv for 4 to 9 days relative to control; type: functional; procedure, shortened: as §1
# [5] = tested on: HeLa; assay: Antitumor activity against human HeLa cells assessed as inhibition of radioactive thymidine incorporation into acid-insoluble material by DNA sedimentation assay; type: functional, cell-based
# [6] = tested on: L1210; assay: Antitumor activity against mouse L1210 cells allografted in mouse assessed as increase in mouse survival time at 0.4 mg/kg, iv for 4 to 9 days relative to control; type: functional; procedure, shortened: as §1
# [7] = tested on: P388; assay: Antitumor activity against mouse P388 cells allografted in mouse assessed as increase in mouse survival time at 0.4 mg/kg, iv for 4 to 9 days relative to control; type: functional; procedure, shortened: as §1
# [8] = tested on: L1210; assay: Antitumor activity against mouse L1210 cells allografted in mouse assessed as increase in mouse survival time at 3.7 mg/kg, iv for 4 to 9 days relative to control; type: functional; procedure, shortened: as §1
# [9] = tested on: P388; assay: Antitumor activity against mouse P388 cells allografted in mouse assessed as increase in mouse survival time at 1.2 mg/kg, iv for 4 to 9 days relative to control; type: functional; procedure, shortened: as §1
# [10] = tested on: P388; assay: Antitumor activity against mouse P388 cells allografted in mouse assessed as increase in mouse survival time at 45 mg/kg, iv for 4 to 9 days relative to control; type: functional; procedure, shortened: as §1
# [11] = tested on: P388; assay: Antitumor activity against mouse P388 cells allografted in mouse assessed as increase in mouse survival time at 23 mg/kg, iv for 4 to 9 days relative to control; type: functional; procedure, shortened: as §1
# [12] = tested on: P388; assay: Antitumor activity against mouse P388 cells allografted in mouse assessed as increase in mouse survival time at 6.4 mg/kg, iv for 4 to 9 days relative to control; type: functional; procedure, shortened: as §1
# [13] = tested on: P388; assay: Antitumor activity against mouse P388 cells allografted in mouse assessed as increase in mouse survival time at 62.5 mg/kg, iv for 4 to 9 days relative to control; type: functional
# Procedure, shortened: (§2)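 Mice bearing P388 leukemia (NCI protocol 3PS31), six mice per test, drug injected daily for 9 days (in some tests for only 6 days). Controls were 20–30 animals receiving no injection. Activity was expressed as mean/median survival time of the test group divided by that of the control group ×100.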
# [14] = tested on: L1210; assay: Cytotoxicity against mouse L1210 cells relative to camptothecin; type: functional
# [15] = tested on: L1210; assay: Cytotoxicity against mouse L1210 cells; type: functional
# [16] = tested on: P388; assay: Antitumor activity against mouse P388 cells allografted in mouse assessed as increase in mouse survival time at 6.5 mg/kg, iv for 4 to 9 days relative to control; type: functional; procedure, shortened: as §2
# [17] = Cytotoxicity against human 9KB cells relative to camptothecin; type: functional
# [18] = tested on: P388; assay: Cytotoxicity against mouse P388 cells; type: functional
# [19] = tested on: P388; assay: Cytotoxicity against mouse P388 cells relative to camptothecin; type: functional
# [20] = tested on: P388; assay: Antitumor activity against mouse P388 cells allografted in mouse assessed as increase in mouse survival time at 2.5 mg/kg, iv for 6 days relative to control; type: functional
# Procedure, shortened: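 NCI P388 protocol 3PS31 in mice, six mice per test group. Drug was injected daily for only 6 days, with 20–30 uninjected controls. The value is the mean or median survival time of treated mice over that of controls ×100, reported as percentage increase in life span.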
# [21] = Cytotoxicity against human 9KB cells; type: functional
# [22] = tested on: L1210; assay: Antitumor activity against mouse L1210 cells allografted in mouse assessed as increase in mouse survival time at 6.5 mg/kg, iv for 4 to 9 days relative to control; type: functional; procedure, shortened: as §1
# [23] = tested on: P388; assay: Antitumor activity against mouse P388 cells allografted in mouse assessed as increase in mouse survival time at 3.3 mg/kg, iv for 4 to 9 days relative to control; type: functional; procedure, shortened: as §1
# [24] = tested on: L1210; assay: Antitumor activity against mouse L1210 cells allografted in mouse assessed as increase in mouse survival time at 3.3 mg/kg, iv for 4 to 9 days relative to control; type: functional; procedure, shortened: as §1
# [25] = tested on: L1210; assay: Antitumor activity against mouse L1210 cells allografted in mouse assessed as increase in mouse survival time at 1.1 mg/kg, iv for 4 to 9 days relative to control; type: functional; procedure, shortened: as §1
# [26] = tested on: L1210; assay: Antitumor activity against mouse L1210 cells allografted in mouse assessed as increase in mouse survival time at 10 mg/kg, iv for 4 to 9 days relative to control; type: functional; procedure, shortened: as §1
# [27] = tested on: P388; assay: Antitumor activity against mouse P388 cells allografted in mouse assessed as increase in mouse survival time at 10 mg/kg, iv for 4 to 9 days relative to control; type: functional; procedure, shortened: as §1
# [28] = tested on: P388; assay: Antitumor activity against mouse P388 cells allografted in mouse assessed as increase in mouse survival time at 1.1 mg/kg, iv for 4 to 9 days relative to control; type: functional; procedure, shortened: as §1
# [29] = tested on: Lewis lung carcinoma cell line; assay: Antitumor activity against mouse LLC cells allografted in mouse assessed as increase in mouse survival time at 14.6 mg/kg, iv for 4 to 9 days relative to control; type: functional
# Procedure, shortened: (§3)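 Run under NCI protocols 3B131 (B-16 melanocytic melanoma) and 3LL32 (Lewis lung carcinoma) in mice, ten mice per test group. Drug was injected every 4 days, with 20–30 uninjected control animals. Mean or median survival of treated mice over that of controls ×100 was reported as percentage increase in life span.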
# [30] = tested on: L1210; assay: Antitumor activity against mouse L1210 cells allografted in mouse assessed as increase in mouse survival time at 4.8 mg/kg, iv for 4 to 9 days relative to control; type: functional; procedure, shortened: as §1
# [31] = tested on: B16; assay: Antitumor activity against mouse B16 cells allografted in mouse assessed as increase in mouse survival time at 46 mg/kg, iv for 4 to 9 days relative to control; type: functional; procedure, shortened: as §3
# [32] = tested on: P388; assay: Antitumor activity against mouse P388 cells allografted in mouse assessed as increase in mouse survival time at 4.8 mg/kg, iv for 4 to 9 days relative to control; type: functional; procedure, shortened: as §1
# [33] = tested on: Lewis lung carcinoma cell line; assay: Antitumor activity against mouse LLC cells allografted in mouse assessed as increase in mouse survival time at 4 mg/kg, iv for 4 to 9 days relative to control; type: functional; procedure, shortened: as §3
# [34] = tested on: L1210; assay: Antitumor activity against mouse L1210 cells allografted in mouse assessed as increase in mouse survival time at 14.3 mg/kg, iv for 4 to 9 days relative to control; type: functional; procedure, shortened: as §1
# [35] = tested on: P388; assay: Antitumor activity against mouse P388 cells allografted in mouse assessed as increase in mouse survival time at 0.5 mg/kg, iv for 4 to 9 days relative to control; type: functional; procedure, shortened: as §1
# [36] = tested on: B16; assay: Antitumor activity against mouse B16 cells allografted in mouse assessed as increase in mouse survival time at 14.6 mg/kg, iv for 4 to 9 days relative to control; type: functional; procedure, shortened: as §3
# [37] = tested on: P388; assay: Antitumor activity against mouse P388 cells allografted in mouse assessed as increase in mouse survival time at 1.6 mg/kg, iv for 4 to 9 days relative to control; type: functional; procedure, shortened: as §1
# [38] = tested on: Lewis lung carcinoma cell line; assay: Antitumor activity against mouse LLC cells allografted in mouse assessed as increase in mouse survival time at 44.4 mg/kg, iv for 4 to 9 days relative to control; type: functional; procedure, shortened: as §3
# [39] = tested on: B16; assay: Antitumor activity against mouse B16 cells allografted in mouse assessed as increase in mouse survival time at 4 mg/kg, iv for 4 to 9 days relative to control; type: functional; procedure, shortened: as §3
# [40] = tested on: L1210; assay: Antitumor activity against mouse L1210 cells allografted in mouse assessed as increase in mouse survival time at 1.6 mg/kg, iv for 4 to 9 days relative to control; type: functional; procedure, shortened: as §1
# [41] = tested on: L1210; assay: Antitumor activity against mouse L1210 cells allografted in mouse assessed as increase in mouse survival time at 0.5 mg/kg, iv for 4 to 9 days relative to control; type: functional; procedure, shortened: as §1
# [42] = tested on: P388; assay: Antitumor activity against mouse P388 cells allografted in mouse assessed as increase in mouse survival time at 14.3 mg/kg, iv for 4 to 9 days relative to control; type: functional; procedure, shortened: as §1
# [43] = tested on: L1210; assay: Antitumor activity against mouse L1210 cells allografted in mouse assessed as increase in mouse survival time at 5.1 mg/kg, iv for 4 to 9 days relative to control; type: functional; procedure, shortened: as §1
# [44] = tested on: L1210; assay: Antitumor activity against mouse L1210 cells allografted in mouse assessed as increase in mouse survival time at 62.5 mg/kg, iv for 4 to 9 days relative to control; type: functional; procedure, shortened: as §1
# [45] = tested on: P388; assay: Antitumor activity against mouse P388 cells allografted in mouse assessed as increase in mouse survival time at 5.1 mg/kg, iv for 4 to 9 days relative to control; type: functional; procedure, shortened: as §1
# [46] = tested on: L1210; assay: Antitumor activity against mouse L1210 cells allografted in mouse assessed as increase in mouse survival time at 18.9 mg/kg, iv for 4 to 9 days relative to control; type: functional; procedure, shortened: as §1
# [47] = tested on: P388; assay: Antitumor activity against mouse P388 cells allografted in mouse assessed as increase in mouse survival time at 18.9 mg/kg, iv for 4 to 9 days relative to control; type: functional; procedure, shortened: as §1
smiles,measurement,setting,value
CC[C@@](O)(C(=O)[O-])c1cc2n(c(=O)c1CO)Cc1cc3ccccc3nc1-2.[Na+],T/C,[1],85%
same,T/C,[2],74%
same,T/C,[3],147%
same,T/C,[4],67%
same,inhibition,[5],Active
same,T/C,[6],116%
same,T/C,[7],139%
same,T/C,[8],114%
same,T/C,[9],168%
CC[C@@](O)(C(=O)NC(C)C)c1cc2n(c(=O)c1Cn1ccnc1)Cc1cc3ccccc3nc1-2,T/C,[10],92%
same,T/C,[11],89%
same,T/C,[12],105%
CC[C@@](O)(C(=O)NC(C)C)c1cc2n(c(=O)c1CN1CCCC1)Cc1cc3ccccc3nc1-2.Cl,T/C,[13],125%
C=CC(=O)OCc1c([C@@](O)(CC)C(=O)NC(C)C)cc2n(c1=O)Cc1cc3ccccc3nc1-2,Activity,[14],2.7%
same,ED50,[15],7.6 ×10⁻⁴ umol/ml
same,T/C,[16],155%
same,Activity,[17],25%
same,ED50,[18],3.9 ×10⁻⁴ umol/ml
same,Activity,[19],0.45%
same,T/C,[20],165%
same,ED50,[21],6.9 ×10⁻⁵ umol/ml
same,T/C,[22],125%
CC[C@@]1(O)C(=O)OCc2c1cc1n(c2=O)Cc2cc3ccccc3nc2-1 [CAMPTOTHECIN],ED50,[15],2.8 ×10⁻⁶ umol/ml
same,T/C,[23],204%
same,T/C,[24],168%
same,T/C,[25],131%
same,T/C,[26],85%
same,ED50,[18],8.6 ×10⁻⁶ umol/ml
same,T/C,[27],81%
same,ED50,[21],<2.8 ×10⁻⁶ umol/ml
same,T/C,[28],147%
same,T/C,[6],114%
same,T/C,[7],137%
CCCCCC(=O)OCc1c([C@@](O)(CC)C(=O)NC(C)C)cc2n(c1=O)Cc1cc3ccccc3nc1-2,T/C,[29],147%
same,Activity,[14],2%
same,T/C,[30],116%
same,T/C,[31],109%
same,ED50,[15],5.5 ×10⁻⁴ umol/ml
same,T/C,[32],139%
same,T/C,[33],163%
same,T/C,[34],133%
same,T/C,[35],107%
same,inhibition,[5],Active
same,T/C,[36],109%
same,Activity,[17],29%
same,T/C,[37],107%
same,EC50,"[18]; Mus musculus, P388, read-out: ED50 (the source's name)",1.2 µM
same,Activity,[19],0.01%
same,ED50,[21],8.1 ×10⁻⁵ umol/ml
same,T/C,[38],134%
same,T/C,[39],110%
same,T/C,[40],105%
same,T/C,[41],105%
same,T/C,[42],155%
CC[C@@](O)(C(=O)NC(C)C)c1cc2n(c(=O)c1CN1CCCC1)Cc1cc3ccccc3nc1-2,Activity,[14],23%
same,T/C,[43],109%
same,ED50,[15],6.5 ×10⁻⁵ umol/ml
same,T/C,[44],113%
same,Activity,[17],7.8%
same,ED50,[18],1.1 ×10⁻⁴ umol/ml
same,Activity,[19],0.13%
same,ED50,[21],2.2 ×10⁻⁵ umol/ml
same,T/C,[45],111%
same,T/C,[46],101%
same,T/C,[47],126%
